Consider 23 compounds from ChEMBL document CHEMBL1132931, “Screening of new antioxidant molecules using flow cytometry” (2000).

Active and inactive are the calls of the source. The calls are words filed in the database; no cut-off is given here.

For test [1], the system named is Murine-murine hybridoma (mark 3). As to the kind of experiment: (§1) Antioxidative property against stable murine-murine hybridoma (Mark 3) cell line. It counts as functional.
Test [2] in a line: Glutathione peroxidase-like activity at 10x(E -2) M concentration as NADP+/L/min. It counts as functional.
Test [3] is filed under the species Mus musculus. The test is described as follows: Glutathione peroxidase-like activity at 10x(E -4) M concentration measured as NADP+/L/min. It counts as functional.
Test [4] is described as follows: Glutathione peroxidase-like activity at 10x(E -3) M concentration as NADP+/L/min. The class given is functional.
Test [5] is described as follows: Glutathione peroxidase-like activity in relation to Ebselen glutathione peroxidase-like activity. The class given is functional. More on the design: concentration or dose not given beside the values.
The nature of test [6]: Glutathione peroxidase-like activity at 10x(E -2) M concentration. The class given is functional.
The species entered for test [7] is Mus musculus. The test is described as §1. It counts as functional.
The species named for test [8] is Mus musculus. The test is described as follows: Antioxidative property against stable murine-murine hybridoma (Mark 3) cell line; no effect. It counts as functional, organism-based.
Test [9] is described as follows: Glutathione peroxidase-like activity in relative to Ebselen glutathione peroxidase-like activity. The class given is functional. Set-up: concentration or dose not given beside the values. An outline of the steps:
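Glutathione peroxidase-like activity by the Paglia and Valentine method. Compound solution (100 µL) was added to phosphate buffer, pH 7, with H2O2 and GSH (1.5 × 10-1 M stock in 0.01 M HCl). NADP+ formation was read at 340 nm and expressed as µmol NADP+/L/min. Blanks checked direct NADPH oxidation by compounds. Ebselen was run as the reference.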

A short description of test [10]: Glutathione peroxidase-like activity at 10x(E -4) M concentration as NADP+/L/min; traces. The class given is functional.
Test [11] is filed under the species Mus musculus. The test is described as follows: Antioxidative property against stable murine-murine hybridoma (Mark 3) cell line; fluorescence at 488 nm. The class given is functional, organism-based.

As to `COc1ccc2[nH]c3c(c2c1)-c1cccc(OC)c1C3=O`, the Effective molarity in [1] is 1e-05 M l-1. Moreover, the Activity is 58 µM in [2], 11 µM/min in the test listed under Mus musculus [3], 26 µM in [4] and 6% in test [5].

Take `COc1ccc2[nH]c3ccc4nc(C)sc4c3c2c1`: the Activity was determined as 33 µM/min in the test listed under Mus musculus [3], 35 µM in test [4], 6% in test [5] and 64 µM in test [6].

For the compound `CCOC(=O)c1cc2ccc3c(c4ccccc4n3C)c2o1`, the Effective molarity in test [1] is listed as 0.0001 M l-1. The Activity in test [2] came out at 53 µM; in the test listed under Mus musculus [3] it was 33 µM/min; in test [4] it was 15 µM; in [5], 5%.

In [1], `CCOC(=O)c1c2[nH]c3ccccc3c2cc2nc(C)sc12` showed an Effective molarity of 1e-05 M l-1. The Activity in test [2] turned out to be 506 µM; in the test listed under Mus musculus [3], 33 µM/min; in test [4], 46 µM; in test [5], 48%.

`COc1ccc2[nH]c3c(ccc4ccsc43)c2c1`: the Activity was determined as 60 µM in [2], 4 µM/min in the test filed under Mus musculus [3], 22 µM in test [4] and 6% in test [5].

For `COc1cccc2c1C(=O)c1[nH]c3ccccc3c1-2`, the Effective molarity in the test listed under Mus musculus [7] was 1e-06 M l-1. The Activity came out at 369 µM in test [2], 20 µM/min in the test filed under Mus musculus [3], 29 µM in test [4] and 35% in test [5].

For `c1ccc2c(c1)[nH]c1c2ccc2[se]nnc21`, the Activity in [2] is 51 µM; in the test filed under Mus musculus [3], 20 µM/min; in [9] it was 5%; in [4] it was 31 µM. In addition, the NE result in the test listed under Mus musculus [8] is “inactive”.

Consider `O=c1c2ccccc2[se]n1-c1ccccc1` [EBSELEN], for which the Effective molarity in test [1] turned out to be 1e-05 M l-1. The Activity in test [2] was 1050 µM; in [9], 100%; in [4] it was 111 µM.

For the compound `c1ccc2c(c1)[nH]c1c3ccsc3ccc21`, the Effective molarity in test [1] is recorded as 1e-05 M l-1. Also, the Activity in test [2] turned out to be 60 µM; in the test filed under Mus musculus [3], 26 µM/min; in test [9] it was 6%; in [4] it was 25 µM.

With VITAMIN E, in test [1], the Effective molarity worked out at 1e-10 M l-1. The Activity in test [2] was 20 µM; in the test filed under Mus musculus [3], 15 µM; in [4] it was 33 µM; in test [5], 2%.

On to `COC(=O)c1cc2ccc3c(c4ccccc4n3C)c2[se]1`, for which the Effective molarity in [1] stood at 1e-05 M l-1. The Activity in test [2] was determined as 104 µM; in the test listed under Mus musculus [3], 29 µM/min; in [9], 10%; in test [4] it was 31 µM.

In [1], `Cn1cnc2c3[nH]c4ccccc4c3ccc21` came in with an Effective molarity of 1e-05 M l-1. Further, the Activity is 42 µM in test [2], 29 µM/min in the test filed under Mus musculus [3], 20 µM in test [4] and 4% in test [5].

In turn, `c1ccc2c3c([nH]c2c1)-c1ccsc1SC3` yielded an Effective molarity in test [1] of 1e-05 M l-1. Also, the Activity in [2] was found to be 75 µM; in the test filed under Mus musculus [3], 44 µM/min; in test [9], 7%; in [4], 71 µM.

In the case of `Cc1nc2ccc3[nH]c4ccccc4c3c2s1`, the Activity in test [2] amounted to 93 µM; in the test filed under Mus musculus [3] it was 20 µM/min; in test [4] it was 29 µM; in [5] it was 9%.

With `CS(=O)(=O)n1c2ccccc2c2c3nn[se]c3ccc21`, in [1], the Effective molarity is reported as 0.0001 M l-1. Besides, the Activity was found to be 46 µM in [2], 29 µM/min in the test filed under Mus musculus [3], 4% in [9] and 33 µM in test [4].

For the compound `CCOC(=O)c1sc(SC)c2c1ccc1c3cc(OC)ccc3[nH]c12`, the Activity was 151 µM in [2], 26 µM/min in the test filed under Mus musculus [3], 9 µM in test [4] and 14% in [5].

In test [1], `CS(=O)(=O)n1c2c(c3ccccc31)-c1nn[se]c1CC2` returned an Effective molarity of 0 M l-1. Further, the Activity in test [2] turned out to be 140 µM; in the test filed under Mus musculus [3] it was 31 µM/min; in test [9] it was 13%; in test [4], 33 µM.

For the compound `c1ccc2c(c1)[nH]c1c2ccc2ccsc21`, the Effective molarity in test [1] was 1e-05 M l-1. Besides, the Activity was 25 µM in test [2], 27 µM/min in the test filed under Mus musculus [3], 2% in test [9] and 20 µM in test [4].

In test [1], `CCOC(=O)c1c2[nH]c3ccc(OC)cc3c2cc2nc(C)sc12` yielded an Effective molarity of 1e-05 M l-1. The Activity in test [2] was 215 µM; in the test filed under Mus musculus [3], 40 µM/min; in test [4], 58 µM; in test [5], 21%.

In the case of `CCOC(=O)c1sc(SC)c2c1ccc1c3ccccc3[nH]c12`, the Activity result in test [10] is “traces”; in test [2], 133 µM; in test [4] it was 38 µM; in [5] it was 13%. Further, the Effective molarity result in the test filed under Mus musculus [11] is on record as “fluorescence at 488 nm”.

`COc1ccc2[nH]c3c4ccsc4ccc3c2c1`: the Effective molarity in [1] turned out to be 1e-06 M l-1. Further, the Activity in test [2] stood at 47 µM; in the test listed under Mus musculus [3], 13 µM/min; in test [4], 20 µM; in test [5] it was 4%.

In test [1], `CCOC(=O)c1cc2ccc3c(c4ccccc4n3C)c2s1` came in with an Effective molarity of 0.0001 M l-1. Also, the Activity in [5] worked out at 11%.

On to `CS(=O)(=O)n1c2c(c3ccccc31)CCc1[se]nnc1-2`, for which the Effective molarity in [1] is 0.0001 M l-1. Further, the Activity in test [2] came out at 246 µM; in the test filed under Mus musculus [3], 18 µM/min; in test [9], 23%; in test [4], 31 µM.
